This is a sample that favours compounds with a hit; in the whole collection about 1.7% have one here.
SR-BI DiI-HDL act: enhances SR-BI lipid uptake from DiI-HDL; CHO ldlA[mSR-BI] cells, DiI-HDL uptake fluorescence, 3 h; 100 = double the neutral-control signal; activation, % at 12.5 µM; 320,000 compounds, 0.096% hits; AID 504775;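 active = mean replicate activation of at least 60% and every replicate at or above 60%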;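 also: 0% = median plate neutral-control signal and 100% = twice that signal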
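System: LDL receptor-deficient CHO ldlA cells overexpressing murine SR-BI | Timing: 3 h uptake period with compound, 37 °C | Medium: HEPES-buffered (25 mM, pH 7.4) F12 plus 0.5% BSA | Dosing: Single-point compound dose | Signal: Bottom-read fluorescence, 550/595 nm | Read-out: Retained DiI signal reflecting DiI-HDL uptake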
Vif inh: blocks HIV Vif function; HEK293T cells, Vif self-association by quenched fluorescence, imaging, 24 h; inhibition, % at 7.49 µM; 340,000 compounds, 0.35% hits; AID 602346; in the data active = inhibition above about 50%, passing the limit was not always enough
C2C12 statin: suppressors of simvastatin-induced myotoxicity in C2C12 myotubes. ATP luminescence, 48 h; scaled: DMSO 0, geranylgeraniol control 100. rescue of ATP level, % at 7.49 µM. 330,000 compounds, 0.78% hits;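 active = mean ATP rescue above about 67%, or every replicate alone reaching that limit, limit read from the data, passing the limit was not always enough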;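 also: myotubes were challenged with 10 µM simvastatin during compound exposure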
SR-BI DiI inh: blocks mouse SR-BI lipid uptake from DiI-HDL. inhibition, % at 12.5 µM. Q61009. 320,000 compounds, 0.96% hits. ldlA[mSR-BI] CHO cells, DiI-HDL uptake fluorescence, 3 h. AID 488896;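 active = mean replicate inhibition of at least 70% and a set share of replicates each scoring 70 or more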;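 also: 0% = median of neutral control wells and 100% = median of positive control wells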
Target sequence (Q61009 whole entry, looked up): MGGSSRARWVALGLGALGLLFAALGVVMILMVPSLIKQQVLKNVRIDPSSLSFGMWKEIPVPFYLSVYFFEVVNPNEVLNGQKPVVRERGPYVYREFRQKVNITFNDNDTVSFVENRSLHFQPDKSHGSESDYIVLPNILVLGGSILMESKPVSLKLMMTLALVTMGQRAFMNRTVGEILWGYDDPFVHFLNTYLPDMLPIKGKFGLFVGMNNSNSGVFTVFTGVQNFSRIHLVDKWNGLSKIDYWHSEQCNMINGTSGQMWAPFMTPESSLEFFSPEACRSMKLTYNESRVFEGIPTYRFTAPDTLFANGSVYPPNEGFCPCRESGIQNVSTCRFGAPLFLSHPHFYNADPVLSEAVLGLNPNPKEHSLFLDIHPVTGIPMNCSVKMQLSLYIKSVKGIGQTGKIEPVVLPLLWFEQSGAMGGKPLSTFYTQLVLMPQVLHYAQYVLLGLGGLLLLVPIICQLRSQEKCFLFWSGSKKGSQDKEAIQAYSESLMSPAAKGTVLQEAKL
The depositor's hits bear a star; . = no result given.

SMILES	SR-BI DiI-HDL act	Vif inh	C2C12 statin	SR-BI DiI inh
Cc1ccc(S(=O)(=O)Nc2ccc3c(c2)CC(=O)N([C@@H](C)CO)C[C@H](C)[C@@H](CN(C)Cc2ccc(-c4ccccc4)cc2)O3)cc1	.	.	128.6*	.
O=C(Cc1ccc(NC(=O)C2CCCN(C(=O)C3CCCC3)C2)cc1)Nc1cccc(C(=O)N2CCCC2)c1 (configuration not stated)	-75.2	-1.8	11.4	75.2*
CCn1c(SCC(=O)N2CCCC2=O)nnc1-c1cccs1	96.4*	.	3.9	-96.4
Cc1cccn2cc(CNc3ccccc3)nc12	29.6	-6.9	108.6*	-29.5
CN1C[C@H]2[C@@H](c3ccccc31)[C@@H](CO)N2C(=O)c1cccnc1	.	.	52.7	.
C/C=C/c1ccc(OCCCNC(C)CC)c(OC)c1 (configuration not stated)	-1.0	35.2	98.6*	1.0
CC1=Nc2ccccc2/C1=C\c1sc(Nc2ccc(C)cc2)nc1O	-75.0	0.7	.	75.0*
CCCCOc1ncnc2c1[nH]c1ccc(OCC)cc12	-18.1	-5.8	-39.7	18.1
CSC(=Nc1ccccc1)N=C(SCc1ccccc1)N(C)C	-86.0	1.1	.	86.0*
COCCNC(=O)CCSc1nc(-c2ccc(OC)cc2)cc(C(F)(F)F)n1	-65.9	-4.6	86.6*	65.9
CC(=O)Nc1ccc(CN2CCC(N3CCC(C(=O)NC4CC4)CC3)CC2)cc1	.	-6.5	1.8	.
COc1ccccc1CNC(=O)COC(=O)Cc1ccc(Br)cc1	8.0	9.9	0.7	-8.0
C[C@H](CO)N1C[C@H](C)[C@@H](CN(C)C(=O)c2cnccn2)Oc2cc(C#CC3CC3)ccc2S1(=O)=O	.	.	-9.1	.
O=C(NN=Cc1ccc(F)cc1)c1cccc(S(=O)(=O)N2CCCC2)c1	-20.0	-0.8	4.0	20.0
Cc1ccc(C(=O)Nc2c(C(=O)N3CCOCC3)cnn2-c2ccccc2)cc1	7.6	0.0	110.6*	-7.6
C/C(=C\C(=O)c1ccc(Br)cc1)NNC(=O)c1ccccc1	-86.1	-10.5	.	86.1*
CCOC(=O)CNc1c(-c2ccccc2)nc2ccc(Cl)cn12	.	7.8	98.5*	0.7
C[C@H](CO)N1C[C@H](C)[C@@H](CN(C)C(=O)Nc2ccccc2)Oc2ccc(NS(=O)(=O)c3ccc(F)cc3)cc2CC1=O	.	.	11.4	.
CCc1cc2c(COC(=O)c3cc(S(=O)(=O)N4CCOCC4)ccc3F)cc(=O)oc2cc1O	-77.5	21.8	-0.5	77.5*
COc1ccccc1CNc1ncnc2c1nnn2Cc1ccccc1	19.0	.	125.8*	-19.0
CCCC#Cc1cnc2c(c1)C(=O)N([C@H](C)CO)C[C@@H](C)[C@@H](CN(C)Cc1ccncc1)O2	.	.	-2.9	.
COc1cccc(-c2cc(C(=O)Nc3c(C)nn(Cc4ccccc4)c3C)no2)c1	.	-10.4	1.3	.
O=[N+]([O-])c1ccc(N2CCN(Cc3ccccc3)CC2)s1	24.0	2.5	12.2	-24.0
O=C(NNC1CC(=O)N(c2cccc(Cl)c2)C1=O)c1cccs1 (configuration not stated)	-2.8	52.5*	.	2.8
CCOc1cc(-c2nc(-c3ccccc3OC)no2)cc(OCC)c1OCC	-80.3	7.9	3.9	80.3*
SMILES	SR-BI DiI-HDL act	Vif inh	C2C12 statin	SR-BI DiI inh
C=CCSc1nnc(-c2cccc3ccccc23)o1	8.2	-6.6	2.2	-8.2
O=[N+]([O-])c1cccc(N/N=C/c2cccc(O)c2O)c1	-47.1	63.8*	.	47.1
Cc1ccc(Cn2cc(/C=N/NC(=O)Cc3nnc(NC(=O)c4ccc(C)cc4)s3)c3ccccc32)cc1	-77.5	8.2	7.6	77.5*
COc1ccc(C(=O)Nc2nc3c(s2)Cc2cc(OC)ccc2-3)cc1	-86.6	-9.7	0.8	86.6*
CO[C@H]1CN(C)C(=O)c2cc(NC(=O)c3ccccc3F)ccc2OC[C@@H](C)NC[C@@H]1C	.	.	4.4	.
C[C@H]1CN([C@@H](C)CO)C(=O)c2cc(NC(=O)CCCN(C)C)ccc2O[C@H]1CN(C)S(=O)(=O)c1ccc(F)cc1	.	.	-4.4	.
COC(=O)C1=C(C)NC(C)=C(C(=O)OC)C1C1CC=CCC1 (configuration not stated)	28.7	8.9	122.5*	-28.7
CCC(=O)NC(=S)Nc1cccc(NC(=O)c2ccc(Cl)cc2Cl)c1	-80.8	-8.7	-6.1	80.8*
NC(=S)N/N=C/c1ccc(-c2ccc(Cl)c(Cl)c2)o1	-85.5	1.6	53.0	85.5*
CNC[C@H]1Oc2cc(-c3ccccc3F)ccc2S(=O)(=O)N([C@H](C)CO)C[C@@H]1C	.	.	2.4	.
COc1cnc(N(C)C)nc1Sc1ccc(Cl)cc1	-29.6	16.2	103.7*	29.6
C[C@H]1CN([C@@H](C)CO)C(=O)c2cccc(NC(=O)Nc3cccc4ccccc34)c2O[C@H]1CN(C)Cc1ccc(Oc2ccccc2)cc1	.	.	42.4	.
N#C/C(=C/c1ccc(-c2ccc([N+](=O)[O-])cc2)o1)C(=O)Nc1nc(-c2cccs2)cs1	-87.6	18.8	.	87.6*
C[C@@H]1CCCCO[C@H](CN(C)S(=O)(=O)c2ccc(F)cc2)[C@H](C)CN([C@@H](C)CO)C(=O)c2cc(NS(C)(=O)=O)ccc2O1	.	.	81.2*	.
COc1cccc(-c2nc(CS(=O)(=O)CC(=O)N3CCN(C)CC3)c(C)o2)c1	24.3	-6.3	-1.2	-24.3
Oc1ccc(-c2csc(Nc3ncccn3)n2)c(O)c1	1.8	7.7	7.5	-1.8
CNC[C@@H]1Oc2cc(-c3cccc(C(=O)N(C)C)c3)ccc2S(=O)(=O)N([C@@H](C)CO)C[C@H]1C	.	.	-7.9	.
Cc1nnc(SCC(=O)NC2CCS(=O)(=O)C2)n1Cc1ccccc1 (configuration not stated)	65.9*	1.1	-2.4	-65.9
O=C(C[C@H]1C=C[C@H](NC(=O)c2cccnc2)[C@@H](CO)O1)NCCN1CCCCC1	.	.	2.2	.
CCCNC(=O)N1C[C@@H](C)[C@H](OC)CN(C)C(=O)c2ccc(NS(C)(=O)=O)cc2OC[C@H]1C	.	.	2.7	.
Cc1cc(N2CCCC2)ccc1NC(=O)COc1ccccc1	-71.8	8.8	14.3	71.8*
C/C=C/c1ccc([C@H]2[C@@H](CO)N(C(=O)C3CC3)[C@H]2CN(C)C(=O)C2CC2)cc1	.	.	15.5	.
CCOc1ccc(OCC)c(NC(=O)Nc2ccc3c(c2)N(C)C(=O)CS3)c1	-87.6	-11.1	-3.0	87.6*

Source: PubChem
